High-throughput results: PubChem BioAssay, several laboratories
Mdm2 ligase inh – Mdm2 E3 ligase (human) inhibition; Q00987; cell-based MDM2 ubiquitination luciferase reporter, 2 h; 0 = plate control, 100 = twice control, blank-subtracted; signal enhancement, % at 5 µM; hit rate 0.11% among 210,000; AID 1230;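 active = signal enhancement of 30% or more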;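 also: luminescence tracks abundance of the self-degrading MDM2-luciferase fusion protein; higher signal means inhibition of MDM2 E3 ligase activity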
Target sequence (Q00987 whole entry, looked up, the tested form may be a part): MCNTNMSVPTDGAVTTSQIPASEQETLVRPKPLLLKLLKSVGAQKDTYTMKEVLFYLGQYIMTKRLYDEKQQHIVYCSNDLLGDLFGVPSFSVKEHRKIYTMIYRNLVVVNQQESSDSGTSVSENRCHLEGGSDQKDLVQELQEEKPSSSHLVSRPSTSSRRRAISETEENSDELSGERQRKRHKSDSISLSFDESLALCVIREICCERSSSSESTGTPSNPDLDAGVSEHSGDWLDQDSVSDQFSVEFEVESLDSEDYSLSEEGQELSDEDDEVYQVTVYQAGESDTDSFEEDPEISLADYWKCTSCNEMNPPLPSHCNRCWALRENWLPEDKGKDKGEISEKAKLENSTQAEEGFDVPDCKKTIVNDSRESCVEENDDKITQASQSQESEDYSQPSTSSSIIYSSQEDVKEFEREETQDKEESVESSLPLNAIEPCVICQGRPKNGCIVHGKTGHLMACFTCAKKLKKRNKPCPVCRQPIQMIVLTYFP
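Material: stable MDM2–luciferase fusion reporter cells / Quantity: 2000 cells/well / Dosing: single 5 µM compound dose, 0.2% final DMSO / Buffer or medium: DMEM / Schedule: 4 h cell settling then 2 h compound exposure, 37 °C / Detection: luminescence with SteadyLite reagent, 15 min at room temperature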
NF-kB expr up – raises NF-kB expression in human neuronal cells; NF-kB reporter expression; hits give high values; hit rate 1.6% among 190,000; fold change at 12.5 µM; in the data active = fold change above about 3.3
PERK inh – human PERK inhibition, primary cell-based screen; CHO PERK-DD fusion, SEAP luminescence translation reporter; AID 1416; Q9NZJ5; inhibition, % at 5.6 µM; hit rate 0.17% among 220,000;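 active = inhibition above the mean inhibition of all tested compounds plus 3 SD, set separately per screening campaign, cut at about 2.9% in these data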;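 also: PERK kinase domain activated by AP20187 dimerizer at 100 nM; 0% = DMSO with dimerizer and 100% = rapamycin at 8.4 µM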
APP 5'UTR act – activates APP 5'UTR luciferase reporter; SH-SY5Y APP 5'UTR luciferase reporter, luminescence; zero percent = DMSO vehicle wells; hit rate 1% among 190,000; activation, % at 2 µM;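 active = activation above a set limit, based on mean plus 3 SD of controls, cut at about 140% in these data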
STAT1 act – activators of IFN-gamma induced STAT1 signaling | NIH 3T3 STAT1-luciferase reporter, luminescence; 100% = IFN-gamma alone, no compound | activation (% of control), % at 5.5 µM | hit rate 2.6% among 200,000;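 active = activation above the screen-wide mean activation plus 3 SD, cut at about 130% in these data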;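 also: raw ratio to IFN-gamma control signal so 100% means no change and 0% no light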
AHR activator – human AHR activation; activation, % at 5 µM; AID 2796; hit rate 2.5% among 320,000; AHR-responsive luciferase reporter cells, luminescence; P35869; in the data active = activation above about 47%;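 also: 0% = vehicle wells and 100% = reference agonist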
Active calls of the source: *; · = no result given. Sampled rows, rich in hits. Any-hit rate of the full collection: about 4.5%.

SMILES | Mdm2 ligase inh | NF-kB expr up | PERK inh | APP 5'UTR act | STAT1 act | AHR activator
Cc1cccnc1Nc1nc(-c2ccc(O)c(O)c2)cs1 | -7.6 | 3.58* | -1.0 | 39.3 | 129.6* | 2.6
COc1cc(-c2nc(-c3ccccc3)c(-c3cccs3)[nH]2)cc(OC)c1OC | -11.9 | 0.49 | -1.2 | · | 100.9 | 70.1*
CC(=NCCc1ccccc1)C1=C(O)CSC1=O | -12.8 | 1.4 | -0.9 | 6.9 | 112.7 | 48.9*
CCCOP(=O)(OCCC)C(Nc1ccc(C(C)C)cc1)c1ccc([N+](=O)[O-])cc1 (stereo unspecified) | -6.0 | 0.58 | 0.0 | -2.6 | 95.5 | 59.9*
COc1ccccc1C(=O)Nc1ccc(N2CCN(C(C)=O)CC2)cc1 | 1.6 | 1.15 | 0.8 | -17.3 | 106.1 | -6.3
C=CCN(CC=C)C(=O)C1CCN(S(=O)(=O)c2ccc(-n3cnnn3)cc2)CC1 | · | · | · | · | · | 2.4
Cc1ccc(-c2csc(/C(C#N)=C(\O)CCl)n2)cc1 | -3.8 | 1.62 | 0.6 | 106.9 | 139.5* | ·
Cc1cccc(Nc2nc3ccccc3n3nnnc23)c1 | 15.7 | 1.01 | 0.4 | 13.2 | 97.6 | 30.4
COc1ccc(NC(=O)c2c(NC(=O)CNCc3ccco3)sc3c2CCC3)cc1 | -4.8 | 0.86 | -0.9 | -19.5 | 103.0 | 52.8*
CCN1CCN(C(=O)c2ccc3c(c2)N(Cc2ccccc2)C(=O)c2ccccc2S3=O)CC1 (stereo unspecified) | · | · | · | · | · | 0.9
O=c1oc2ccccc2cc1-c1ccc(O)cc1 | -1.9 | 2.6 | 1.7 | 47.4 | 133.6* | -1.8
CN(C)/C=C1/C(=O)N(c2ccc([N+](=O)[O-])cc2)N=C1c1ccccc1 | -18.5 | 1.83 | 0.4 | 42.1 | 143.8* | 11.7
O=C(COC(=O)c1n[nH]c2ccccc12)Nc1ccccc1 | -5.2 | 1.09 | -0.9 | 42.7 | 132.9* | 3.4
CC1CN(C(=O)CCNC(=O)c2ccc(Br)cc2)CC(C)O1 (stereo unspecified) | · | · | · | · | · | -0.1
COc1ccc(C2Nc3cc(OC)ccc3-n3cccc32)cc1 (stereo unspecified) | -4.5 | · | -0.8 | · | · | 60.3*
Cc1ccc(C(=O)Nc2cccnc2)cc1S(=O)(=O)N1CCCCCC1 | · | · | · | · | · | 76.7*
CCCCc1ccc(-c2ccc(Br)cc2O)nc1 | -15.9 | 5.51* | -0.5 | 28.7 | 139.9* | -2.4
O=C(CNCc1ccccn1)Nc1ccc([N+](=O)[O-])cc1C(=O)Nc1ccccc1F | · | · | · | · | · | 74.8*
CSc1nsc(/C=C/Nc2ccc(C(=O)O)cc2)c1C#N | -72.4 | 1.19 | -0.3 | 9.8 | 101.4 | 10.4
COc1ccc(NC(=O)Nc2cc(C)ccc2F)cc1 | -19.6 | 2.57 | -0.5 | 123.2 | 130.5* | 15.9
Cc1cccnc1NC(=O)c1ccc(COc2ccccc2)o1 | · | · | · | · | · | -0.5
Cn1c(=O)c2cn(-c3ccccc3)cc2n(C)c1=O | -10.3 | 1.18 | -0.5 | 2.5 | 102.7 | 8.8
O=C1OC[C@H]2CCCN2C(=O)[C@@H](CC(=O)N(CCO)Cc2ccccc2)C/C=C\CC[C@H]1Cc1ccc(F)cc1 | · | · | · | · | · | 1.4
CCc1c(C(=O)Nc2cc(C)ccc2OC)[nH]c(C)c1C(C)=O | -8.0 | 1.02 | -0.9 | -1.2 | 89.0 | 51.7*
COc1ccc(C(CC(=O)Nc2nccs2)n2cccc2)cc1 (stereo unspecified) | -9.2 | 4.46* | -1.2 | 193.9* | 156.0* | 8.0
SMILES | Mdm2 ligase inh | NF-kB expr up | PERK inh | APP 5'UTR act | STAT1 act | AHR activator
CCn1c2ccccc2c2cc(NC(=O)CCCN3C(=O)CCC3=O)ccc21 | -10.1 | 1.03 | -0.1 | 9.1 | 99.5 | 67.3*
Cc1c(CC(=O)NCCCC(=O)O)c(=O)oc2cc3c(cc12)CCC(C)(C)O3 | · | · | · | · | · | -6.7
Cc1ccc(NC2=C(NCCO)C(=O)c3ccccc3C2=O)cc1 | -11.9 | 1.22 | 1.1 | 29.3 | 99.5 | 65.4*
Cc1ccnc(NS(=O)(=O)c2ccc(NC(=O)Cc3ccc(Br)cc3)cc2)n1 | · | · | · | · | · | 0.1
Clc1ccc(-c2nc3n(n2)Cc2ccccc2-3)cc1 | -46.9 | 6.11* | 0.6 | 139.1* | 149.9* | 74.1*
Cc1cccc(NC(=O)CCc2ccccc2)c1C | · | · | · | · | · | 1.2
COC(=O)CCCC1=CC2=CC(=O)C(C)(OC(=O)c3ccc(Cl)nc3)C(=O)C2=CO1 (stereo unspecified) | · | · | · | · | · | 3.0
O=C(NCc1cccnc1)C(=O)Nc1nc2ccccc2s1 | -1.2 | 1.48 | 0.9 | 7.3 | 138.9* | 23.8
CCc1nnc(NS(=O)(=O)c2ccc(N/C=C/C(=O)c3ccc(OC)cc3)cc2)s1 | 5.0 | 1.1 | 0.7 | 6.1 | 136.0* | 2.4
Cc1cc2ncc(-c3ccccc3)nc2cc1C | · | · | · | · | · | 19.9
CSCc1ccc(C(=O)Nc2ccc(C(N)=O)cc2)cc1 | -12.4 | 1.77 | -0.3 | 85.3 | 146.8* | 12.9
